The record followed here is article PMC4452124 (Toxicology research, 2014).

pIC50: −log10 of the molar value. Where two headings read alike, the source gives them in different places. Some results are limits rather than exact numbers.

In series [1] the target is T1, human BCRP (Homo sapiens, UniProt Q9UNQ0).
T1 sequence (Q9UNQ0 1-655): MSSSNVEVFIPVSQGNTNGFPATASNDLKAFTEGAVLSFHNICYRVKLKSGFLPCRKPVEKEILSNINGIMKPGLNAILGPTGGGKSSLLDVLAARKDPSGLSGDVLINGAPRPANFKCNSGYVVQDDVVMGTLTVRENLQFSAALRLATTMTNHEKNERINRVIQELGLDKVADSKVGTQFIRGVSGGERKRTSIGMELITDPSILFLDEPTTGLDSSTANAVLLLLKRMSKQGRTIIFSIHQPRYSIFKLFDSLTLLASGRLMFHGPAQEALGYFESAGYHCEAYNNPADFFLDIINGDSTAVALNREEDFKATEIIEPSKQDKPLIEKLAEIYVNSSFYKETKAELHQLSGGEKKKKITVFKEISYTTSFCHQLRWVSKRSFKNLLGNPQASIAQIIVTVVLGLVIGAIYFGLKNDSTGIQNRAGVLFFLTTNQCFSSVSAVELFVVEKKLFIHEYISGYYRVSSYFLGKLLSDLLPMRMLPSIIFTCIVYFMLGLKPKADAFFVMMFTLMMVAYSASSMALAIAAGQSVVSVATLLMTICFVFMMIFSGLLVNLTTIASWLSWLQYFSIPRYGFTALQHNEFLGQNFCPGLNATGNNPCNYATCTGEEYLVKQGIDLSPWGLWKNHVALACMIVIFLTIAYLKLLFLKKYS
Description: biochemical.

Series [2] addresses T1, human BCRP. Description: biochemical. The source holds these as a separate data set.
Series [3] addresses T1, human BCRP. Description: BCRP ATPase assay, activation of baseline activity. The conditions noted are these: absence of sulfasalazine. The series is classed as biochemical.
In series [4] the target is T2, BCRP in BeWo cells (Homo sapiens, UniProt Q9UNQ0).
T2 sequence (Q9UNQ0 1-655): T1 sequence (Q9UNQ0 1-655)

The target of series [5] is T1, human BCRP.
The subject of another series is BCRP (wild-type). Description: alamarBlue cell viability, HEK cells expressing WT BCRP. The series is classed as cell-based. The following applies: human. In general terms: Alamar Blue is a resazurin reagent that responds to reducing activity.
Series [6] is described as follows: alamarBlue cell viability, HEK cells expressing empty vector. The series is classed as cell-based. The following applies: human.
In another series the test system is BCRP (Q141K variant). Description: alamarBlue cell viability, HEK cells expressing Q141K BCRP. The series is classed as cell-based. The following applies: human.
The test system of series [7] is BCRP protein expression in BeWo cells. Description: Western blot of BCRP protein in BeWo cells after zearalenone exposure. The following applies: 48 h, 1 or 10 μM. The class given is cell-based, human. The method in brief:
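BeWo choriocarcinoma cells grown in DMEM F-12 with 10% FBS and 1% penicillin-streptomycin at 37°C, 5% CO2, used at 80–90% confluence, then exposed to test compound (0, 1 or 10 μM). Lysate protein measured by BCA; 5 μg resolved on 4–12% Bis-Tris SDS gels and probed for BCRP (~72 kDa), with β-actin as loading control. Bands semi-quantified.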
On the technique in general: Immunoblotting shows a protein as a band on a membrane.

Another series addresses T3, WT BCRP in HEK cells (Homo sapiens, UniProt Q9UNQ0).
T3 sequence (Q9UNQ0 1-655): T1 sequence (Q9UNQ0 1-655)
Description: Hoechst 33342 fluorescent substrate transport assay in WT BCRP HEK cells. The class given is cell-based. The conditions noted are these: Hoechst 33342 7 μM.

A further series concerns the target T4, Bcrp (Mus musculus, UniProt Q7TMS5).
T4 sequence (Q7TMS5 1-657): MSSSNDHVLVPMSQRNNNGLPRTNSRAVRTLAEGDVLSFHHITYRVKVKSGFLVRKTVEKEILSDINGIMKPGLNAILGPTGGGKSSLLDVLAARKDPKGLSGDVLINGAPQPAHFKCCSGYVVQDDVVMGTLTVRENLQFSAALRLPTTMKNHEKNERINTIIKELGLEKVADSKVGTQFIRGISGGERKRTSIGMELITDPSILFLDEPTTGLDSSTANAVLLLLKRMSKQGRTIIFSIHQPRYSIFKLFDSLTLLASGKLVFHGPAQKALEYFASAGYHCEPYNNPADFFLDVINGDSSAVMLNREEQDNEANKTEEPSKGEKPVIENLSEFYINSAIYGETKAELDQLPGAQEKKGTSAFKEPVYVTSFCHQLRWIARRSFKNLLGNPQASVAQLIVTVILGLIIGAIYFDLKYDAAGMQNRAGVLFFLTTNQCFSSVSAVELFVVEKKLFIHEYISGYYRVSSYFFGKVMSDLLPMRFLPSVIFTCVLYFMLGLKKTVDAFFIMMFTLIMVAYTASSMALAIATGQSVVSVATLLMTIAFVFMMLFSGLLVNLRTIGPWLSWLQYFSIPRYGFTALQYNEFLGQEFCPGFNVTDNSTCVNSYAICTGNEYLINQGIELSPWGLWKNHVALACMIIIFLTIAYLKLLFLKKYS
Description: Pilot study of plasma zearalenone in Bcrp-null versus wild-type mice. The series is classed as in vivo. The following applies: after oral dosing, pilot studies, data not shown.

Series [8] addresses T2, BCRP in BeWo cells. In words: Intracellular zearalenone accumulation by ELISA in BeWo cells. The class given is cell-based. The conditions noted are these: zearalenone 10 μM, Ko143 1 μM. A general note: ELISA stands for enzyme-linked immunosorbent assay.
Where [9] appears, read: Inhibitory Concentration (IC50) Vesicle Assay, Lucifer yellow (50 μM) transport, 2 min, 37°C.
Where [10] appears, read: BeWo cells, Hoechst 33342 15 μM.

As for `C#CCOS(=O)OC1CCCCC1Oc1ccc(C(C)(C)C)cc1` (stereo not drawn) [Propargite, propargite], the pIC50 against human BCRP [1] (setting [9]) is 4.50; at human BCRP [2], 5.59.

At human BCRP [1] (Inhibitory Concentration (IC50) Vesicle Assay), `O=c1c(-c2ccc(O)cc2)coc2cc(O)cc(O)c12` [Genistein, genistein] gave a pIC50 of 5.72. For the same compound, the “Concentration that stimulated baseline ATPase activity” value at human BCRP [3] is no less than 0.01 µM. For the same compound, at BCRP in BeWo cells [4] (human), the “Concentration that increased intracellular Hoechst 33342 fluorescence” value was no less than 10 µM and the “Increase in retention of Hoechst 33342” value is 50–100%. For the same compound, the “Change in BCRP-mediated ATPase activity” value on human BCRP [5] is on record as “no change in ATPase activity was detected”.

As to `CCC[CH2][Sn]([CH2]CCC)[CH2]CCC` [Tributyltin, tributyltin], the pIC50 on human BCRP [1] (read-out: Inhibitory Concentration (IC50) Vesicle Assay, Lucifer yellow (50 μM) transport, 2 min, 37°C) was 4.52. Further, the “Increase in retention of Hoechst 33342” value on BCRP in BeWo cells [4] (BeWo cells) was 50–100%. Besides, at BCRP in BeWo cells [4] (setting [10]), the “Concentration that increased intracellular Hoechst 33342 fluorescence” value is no less than 10 µM.

On to `CCCCC(C#N)(Cn1cncn1)c1ccc(Cl)cc1` (stereo not drawn) [Myclobutanil, myclobutanil], for which the pIC50 against human BCRP [1] (setting [9]) was 4.20; at human BCRP [2], 4.10.

For `CC(C)(C)C(O)(CCc1ccc(Cl)cc1)Cn1cncn1` (stereo not drawn) [Tebuconazole, tebuconazole], the values for the pIC50 at human BCRP [1] (setting [9]) and against human BCRP [2] were 4.39 and less than 4.00, respectively.

Take `CCCN(CCOc1c(Cl)cc(Cl)cc1Cl)C(=O)n1ccnc1` [Prochloraz, prochloraz]: the figures for the pIC50 against human BCRP [1] (setting [9]) and against human BCRP [2] were 4.73 and 4.37, respectively.

Take `O=C1c2c(O)ccc(O)c2C(=O)c2c(NCCNCCO)ccc(NCCNCCO)c21` [Mitoxantrone, mitoxantrone, reference compound]: the results for the CC50 (in the series with BCRP (wild-type); in series [6]; in the series with BCRP (Q141K variant)) were 3.19 µM, 0.34 µM and 1.14 µM, respectively.

In the case of `CCCC1COC(Cn2cncn2)(c2ccc(Cl)cc2Cl)O1` (stereo not drawn) [Propiconazole, propiconazole], the pIC50 against human BCRP [1] (setting [9]) is 4.29; on human BCRP [2] it was 4.20.

As to `COc1ccc(C(c2ccc(OC)cc2)C(Cl)(Cl)Cl)cc1` [Methoxychlor, methoxychlor], the values for the pIC50 against human BCRP [1] (setting [9]) and at human BCRP [2] were 4.42 and 5.28, respectively. In addition, the “Concentration that increased intracellular Hoechst 33342 fluorescence” value on BCRP in BeWo cells [4] (setting [10]) was found to be 100 µM.

Regarding `CC(C)(c1ccc(O)cc1)c1ccc(O)cc1` [Bisphenol A, bisphenol A], the pIC50 against human BCRP [1] (setting [9]) was 4.26; on human BCRP [2] it was less than 4.00. Moreover, the “Concentration that increased intracellular Hoechst 33342 fluorescence” value on BCRP in BeWo cells [4] (setting [10]) came to 50 µM.

Take `Fc1ccc([C@]2(Cn3cncn3)O[C@H]2c2ccccc2Cl)cc1` (racemic) [Epoxiconazole, epoxiconazole]: the pIC50 is 4.19 against human BCRP [1] (setting [9]) and less than 4.00 at human BCRP [2].

As for `C[C@H]1CCCC(=O)CCC/C=C/c2cc(O)cc(O)c2C(=O)O1` [Zearalenone, zearalenone], the pIC50 at human BCRP [1] (setting [9]) is 5.32; on human BCRP [2], 4.39. Moreover, in series [7], the “Effect on BCRP protein expression” value is listed as “did not alter BCRP protein expression”. Besides, on WT BCRP in HEK cells, the “Concentrations that increased Hoechst accumulation” value was 10 to 100 µM. The “Plasma zearalenone levels, Bcrp-null mice compared to wild-types” value on Bcrp is listed as ~ 10 fold. The values for the CC50 at 72 h (with BCRP (wild-type); in series [6]; with BCRP (Q141K variant)) were 171 µM, 45.6 µM and 40.6 µM, respectively. The “Concentration that increased intracellular Hoechst 33342 fluorescence” value at BCRP in BeWo cells [4] (setting [10]) turned out to be 50 µM. At BCRP in BeWo cells [8], the “Increase of intracellular zearalenone levels on BCRP inhibition with Ko143” value was 2.7 fold.

For orientation: CC50 means the concentration that lowers cell viability or growth by half. A higher CC50 goes with lower toxicity to the cells.
